According to ChEMBL document CHEMBL1811832, “Transformation of isosteviol lactam by fungi and the suppressive effects of its transformed products on LPS-induced iNOS expression in macrophages” (2011):

What follows are molecules tested on RAW264.7 (assay: Antiinflammatory activity against mouse RAW264.7 cells assessed as inhibition of LPS-induced iNOS mRNA expression at 10 uM after 24 hrs by RT-PCR relative to control).
Assay type: functional
Summary of the method: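 Murine RAW 264.7 macrophages stimulated with LPS 100 ng/mL for 4 h, then treated with compound at 10 μM for 24 h with LPS still present; dexamethasone as reference. Total RNA extracted with TRIzol, oligo(dT)-primed cDNA, real-time PCR (50 cycles, dissociation-curve check). iNOS mRNA expressed as fold relative to LPS-only cells; mean ± SEM, n = 3, paired two-tailed t-test.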

SMILES	fold change (FC)
CC1=CC[C@@H]2[C@](CC#N)(CC[C@H]3[C@@]2(C)CCC[C@@]3(C)C(=O)O)C1	0.63
CC1=C[C@@]2(CC#N)CC[C@H]3[C@](C)([C@@H]2CC1)[C@@H](O)CC[C@@]3(C)C(=O)O	0.43
CO[C@H]1C[C@@H]2[C@@](CC#N)(C=C1C)CC[C@H]1[C@@]2(C)CCC[C@@]1(C)C(=O)O	0.2
C[C@@]12CCC[C@@](C)(C(=O)O)[C@H]1CC[C@]13CC(=O)N[C@](C)(C1)[C@@H](O)C[C@H]32	0.13
C[C@@H]1C[C@H]2[C@@H]3CCC4=CC(=O)C=C[C@]4(C)[C@@]3(F)[C@@H](O)C[C@]2(C)[C@@]1(O)C(=O)CO [DEXAMETHASONE]	0.16
C[C@@]12CC[C@@H]3[C@@](CC[C@H]4[C@@]3(C)CCC[C@@]4(C)C(=O)O)(C/C1=N\O)C2 [ISOSTEVIOL OXIME]	0.15
C[C@@]12CC[C@H]3[C@]4(C)CCC[C@@](C)(C(=O)O)[C@H]4C[C@H](O)[C@]3(CC(=O)N1)C2	0.61
CC1=CC[C@@H]2[C@](CC#N)(CC[C@H]3[C@@]2(C)CCC[C@@]3(C)C(=O)OCCO)C1	0.5
C[C@@]12CC[C@@H]3[C@@](CC[C@H]4[C@@]3(C)CCC[C@@]4(C)C(=O)O)(CC1=O)C2 [ISOSTEVIOL]	0.29
CCO[C@@H]1C[C@@H]2[C@@](CC#N)(C=C1C)CC[C@H]1[C@@]2(C)CCC[C@@]1(C)C(=O)O	0.21
C=C1C[C@@]2(CC#N)CC[C@H]3[C@@](C)(CCC[C@@]3(C)C(=O)O)[C@@H]2C[C@H]1Cl	0.3
C[C@]12CC[C@H]3[C@]4(C)CCC[C@@](C)(C(=O)O)[C@H]4CC[C@@]3(C1)[C@H](Cl)C(=O)N2	0.85
CC1=C[C@@]2(CC#N)CC[C@H]3[C@@](C)(CCC[C@@]3(C)C(=O)O)[C@@H]2CC1	0.48
CC1=C[C@@]2(CC#N)[C@@H](O)C[C@H]3[C@@](C)(CCC[C@@]3(C)C(=O)O)[C@@H]2CC1	0.12
C[C@@]12CC[C@@H]3[C@@](CC[C@H]4[C@@]3(C)CCC[C@@]4(C)C(=O)O)(CC(=O)N1)C2 [ISOSTEVIOL LACTAM]	0.15
